Laboratory results reported in ChEMBL document CHEMBL1133083, “Synthesis and immunosuppressive activity of 2-substituted 2-aminopropane-1,3-diols and 2-aminoethanols” (2000).

Key:
Rattus norvegicus [1] = species on record: Rattus norvegicus; experiment: T cell-decreasing effect in spleen cells of WKAH rat which were injected into foot-pad of LEW rat.; type: functional; conditions: read-out: ID50 (the source's name)
Method in brief: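 T-cell decrease was measured in the popliteal node gain model: WKAH spleen cells (5 × 10⁶) injected into the LEW rat footpad, with oral dosing for 4 days from the day of injection. Blood T-cells were counted by two-colour flow cytometry with FITC anti-rat CD3 (1F4) and PE anti-rat CD45RA (OX-33). Value is ID₅₀ (mg/kg).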

Rattus norvegicus [2] = species on record: Rattus norvegicus; experiment: Lymphocyte-decreasing effect against F344 rats.; type: functional; conditions: for ED50: read-out: ID50 (the source's name)
Method in brief: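 F344 rats aged 5 weeks were dosed intraperitoneally in 20% hydroxypropyl-β-cyclodextrin. Peripheral blood was taken 24 h later and total lymphocytes counted by lymphocyte gating. ID₅₀/ID₈₀ is the lowest dose lowering the lymphocyte count by 50% or 80% of the vehicle-treated control.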

Rattus norvegicus [3] = experiment: Immunosuppressive activity against skin allograft in F344 recipient (rat) from LEW donor (rat) at a concentration of 10 mg/kg; type: functional
Method in brief: (§1)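 MHC-compatible skin allograft: LEW (RT1^l) donor skin to F344 (RT1^lv1) recipients, all rats 4-6 weeks old. Full-thickness 2.0 × 2.0 cm grafts were placed on the recipient's lateral thorax under sterile bactericidal gauze. Read-out was mean survival time in days ± SE, with four animals per group. Deaths were scored as toxic.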

Rattus norvegicus [4] = experiment: Immunosuppressive activity against skin allograft in F344 recipient (rat) from LEW donor (rat) at a concentration of 3 mg/kg; type: functional; method in brief: as §1
Rattus norvegicus [5] = experiment: Immunosuppressive activity against skin allograft in F344 recipient (rat) from LEW donor (rat) at a concentration of 0.1 mg/kg; type: functional; method in brief: as §1
Rattus norvegicus [6] = experiment: Immunosuppressive activity against skin allograft in F344 recipient (rat) from LEW donor (rat) at a concentration of 0.3 mg/kg; type: functional; method in brief: as §1
Rattus norvegicus [7] = experiment: Immunosuppressive activity against skin allograft in F344 recipient (rat) from LEW donor (rat) at a concentration of 1 mg/kg; type: functional; method in brief: as §1
Rattus norvegicus [8] = experiment: Immunosuppressive activity against skin allograft in F344 recipient (rat) from LEW donor (rat) at a concentration of 10 mg/kg; Toxic; type: functional, organism-based; parameters: dose 10 mg/kg
Rattus norvegicus [9] = experiment: Immunosuppressive activity against skin allograft in F344 recipient (rat) from LEW donor (rat) at a concentration of 3 mg/kg; Toxic; type: functional, organism-based; parameters: dose 3 mg/kg
Rattus norvegicus [10] = species on record: Rattus norvegicus; experiment: Immunosuppressive activity against LEW rats injected with spleen cells of WKAH rat in Popliteal Lymph Node Gain Assay.; type: functional; conditions: read-out: ID50 (the source's name)
Method in brief: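 Popliteal lymph node gain: WKAH rat (RT1^k) spleen cells, 5 × 10⁶, injected into footpad of LEW rats (RT1^l) to enlarge the draining popliteal node. Compound given orally for 4 days starting on the day of cell injection, then popliteal node weighed. Value is ID₅₀ (mg/kg).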

Rattus norvegicus [11] = experiment: Immunosuppressive activity against skin allograft in F344 recipient (rat) from LEW donor (rat) at a concentration of 30 mg/kg; type: functional; method in brief: as §1

SMILES	ED50 (Rattus norvegicus [1])	ID80 (Rattus norvegicus [2])	ED50 (Rattus norvegicus [2])	MST (Rattus norvegicus [7])	ED50 (Rattus norvegicus [10])	further results
CCCCCCCOc1ccc(CC[C@@](C)(N)CO)cc1.Cl	0.0092 mg/kg	–	–	–	–	–
CCCCCCCc1ccc(CCCC(N)(CO)CO)cc1.Cl	–	>3 mg/kg	> 3 mg/kg	–	–	MST (Rattus norvegicus [3]): 10.5 days; MST (Rattus norvegicus [4]): 9 days
CCCCCCCOc1ccc(CCC(N)(CO)CO)cc1.Cl	0.014 mg/kg	0.1 mg/kg	0.03 mg/kg	33.8 days	–	MST (Rattus norvegicus [5]): 15 days; MST (Rattus norvegicus [6]): 23.5 days; MST (Rattus norvegicus [8]): Toxic; MST (Rattus norvegicus [4]): 39.5 days
CCCCCCCCCc1ccc(CCC(N)(CO)CO)cc1.Cl	–	0.1 mg/kg	0.03 mg/kg	32 days	–	MST (Rattus norvegicus [6]): 23 days; MST (Rattus norvegicus [9]): Toxic
CCCCCCCCc1ccc(CCC(N)(CO)CCO)cc1 (stereo unspecified)	0.12 mg/kg	–	–	–	0.009 mg/kg	–
Cl.NC(CO)(CO)CCCCCCCCCCc1ccccc1	–	1 mg/kg	0.3 mg/kg	27 days	–	MST (Rattus norvegicus [5]): 11.5 days; MST (Rattus norvegicus [6]): 21.5 days; MST (Rattus norvegicus [9]): Toxic
CCCCCCCOc1ccc(CCC(N)(CC)CO)cc1.Cl (stereo unspecified)	0.044 mg/kg	–	–	–	–	–
CCCCCCCCc1cccc(CCC(N)(CO)CO)c1.Cl	–	>3 mg/kg	> 3 mg/kg	–	–	–
CCc1ccc(CCCCCCCCC(N)(CO)CO)cc1.Cl	–	>3 mg/kg	> 3 mg/kg	–	–	MST (Rattus norvegicus [3]): 8.6 days; MST (Rattus norvegicus [4]): 8.5 days
CCCCCCCN(C)c1ccc(CCC(N)(CO)CO)cc1.Cl	–	1 mg/kg	1 mg/kg	21.3 days	–	MST (Rattus norvegicus [8]): Toxic; MST (Rattus norvegicus [4]): 29 days
CCCCCCCCc1ccc(CCC(N)(CO)CO)cc1.Cl [FINGOLIMOD HYDROCHLORIDE]	0.024 mg/kg	0.1 mg/kg	0.03 mg/kg	39.5 days	0.0097 mg/kg	MST (Rattus norvegicus [5]): 25.3 days; MST (Rattus norvegicus [6]): 31.3 days; MST (Rattus norvegicus [8]): Toxic; MST (Rattus norvegicus [4]): 52 days
CCCCCCCc1ccc(CCC(N)(CO)CO)cc1.Cl	–	0.3 mg/kg	0.1 mg/kg	–	–	–
CCCCCCCCc1ccc(CCC(N)CO)cc1.Cl (stereo unspecified)	> 10 mg/kg	–	–	–	> 10 mg/kg	–
CCCCCCCOc1ccc(CCC(N)(CO)CCO)cc1 (stereo unspecified)	0.055 mg/kg	–	–	–	0.038 mg/kg	–
CCCCCCCCCCCCCCC(N)(CO)CO.Cl	–	0.3 mg/kg	0.3 mg/kg	37.3 days	–	MST (Rattus norvegicus [5]): 13.8 days; MST (Rattus norvegicus [6]): 26.5 days; MST (Rattus norvegicus [8]): Toxic; MST (Rattus norvegicus [4]): 45.5 days
CCCCCCc1ccc(CCCCC(N)(CO)CO)cc1	–	>3 mg/kg	> 3 mg/kg	–	–	MST (Rattus norvegicus [3]): 18.8 days; MST (Rattus norvegicus [4]): 13.8 days
CCCCCCCOc1ccc(CCC(N)(CO)CCC)cc1 (stereo unspecified)	7.3 mg/kg	–	–	–	–	–
CCCCc1ccc(CCCCCCC(N)(CO)CO)cc1.Cl	–	1 mg/kg	0.3 mg/kg	–	–	MST (Rattus norvegicus [3]): 13.5 days; MST (Rattus norvegicus [4]): 9.8 days
CCCCCCCOc1ccc(CC[C@](N)(CO)CCC)cc1	> 10 mg/kg	–	–	–	> 10 mg/kg	–
CCCCCCCCCCc1ccc(CCC(N)(CO)CO)cc1.Cl	–	0.1 mg/kg	0.1 mg/kg	48 days	–	MST (Rattus norvegicus [5]): 20 days; MST (Rattus norvegicus [6]): 37.8 days; MST (Rattus norvegicus [9]): Toxic
CCCCCCCCc1ccc(CCC(N)(CO)C(=O)O)cc1 (stereo unspecified)	> 10 mg/kg	–	–	–	> 10 mg/kg	–
CCCCCCCSc1ccc(CCC(N)(CO)CO)cc1	–	0.03 mg/kg	0.03 mg/kg	44.5 days	–	MST (Rattus norvegicus [5]): 22.3 days; MST (Rattus norvegicus [6]): 36 days; MST (Rattus norvegicus [9]): Toxic

SMILES	ED50 (Rattus norvegicus [1])	ID80 (Rattus norvegicus [2])	ED50 (Rattus norvegicus [2])	MST (Rattus norvegicus [7])	ED50 (Rattus norvegicus [10])	further results
CCCCCCCC(O)c1ccc(CCC(N)(CO)CO)cc1 (stereo unspecified)	–	0.3 mg/kg	0.1 mg/kg	–	–	–
CCCCCCCC(=O)c1ccc(CCC(N)(CO)CO)cc1	–	0.3 mg/kg	0.03 mg/kg	32.5 days	–	MST (Rattus norvegicus [5]): 19.8 days; MST (Rattus norvegicus [6]): 25.5 days; MST (Rattus norvegicus [9]): Toxic
CCCCCCCOc1ccc(CC[C@](N)(CO)CCO)cc1.Cl	4.2 mg/kg	–	–	–	4.2 mg/kg	–
CCCCCCCCCc1ccc(CC(N)(CO)CO)cc1.Cl	–	>3 mg/kg	> 3 mg/kg	–	–	MST (Rattus norvegicus [3]): 11.8 days; MST (Rattus norvegicus [4]): 9.8 days
CCCCCCCCc1ccc(CCC(N)(CO)CO)s1.Cl	–	>3 mg/kg	1 mg/kg	17.3 days	–	MST (Rattus norvegicus [6]): 13 days; MST (Rattus norvegicus [4]): 21 days
CCCCCCCOc1ccc(CCC(N)(CO)C(C)C)cc1.Cl (stereo unspecified)	4.5 mg/kg	–	–	–	–	–
CCCCCCCCCCCCCc1ccc(CCC(N)(CO)CO)cc1.Cl	–	1 mg/kg	0.03 mg/kg	–	–	–
CCCCCCCCCCCCc1ccc(CCC(N)(CO)CO)cc1.Cl	–	1 mg/kg	0.1 mg/kg	40.5 days	–	MST (Rattus norvegicus [5]): 12 days; MST (Rattus norvegicus [6]): 22.8 days; MST (Rattus norvegicus [8]): Toxic; MST (Rattus norvegicus [4]): 53 days
CCCCCCCCc1ccccc1CCC(N)(CO)CO.Cl	–	>3 mg/kg	> 3 mg/kg	–	–	–
CCCCCCCCc1ccc(CCC(C)(N)CCO)cc1.Cl (stereo unspecified)	> 10 mg/kg	–	–	–	> 10 mg/kg	–
CCCCCCCCCCc1ccc(C(N)(CO)CO)cc1.Cl	–	>3 mg/kg	0.3 mg/kg	–	–	–
CCCCCCCOc1ccc(CC[C@@](N)(CO)CCC)cc1	4.4 mg/kg	–	–	–	–	–
CCCCCCCOc1ccc(CCC(N)(CO)CCCC)cc1 (stereo unspecified)	> 10 mg/kg	–	–	–	> 10 mg/kg	–
CCCCCCCCCCCCCCc1ccc(CCC(N)(CO)CO)cc1.Cl	–	>3 mg/kg	1 mg/kg	–	–	–
C/C=C/C[C@@H](C)[C@@H](O)[C@H]1C(=O)N[C@@H](CC)C(=O)N(C)CC(=O)N(C)[C@@H](CC(C)C)C(=O)N[C@@H](C(C)C)C(=O)N(C)[C@@H](CC(C)C)C(=O)N[C@@H](C)C(=O)N[C@H](C)C(=O)N(C)[C@@H](CC(C)C)C(=O)N(C)[C@@H](CC(C)C)C(=O)N(C)[C@@H](C(C)C)C(=O)N1C [CYCLOSPORINE]	> 30 mg/kg	>30 mg/kg	> 30 mg/kg	8 days	–	MST (Rattus norvegicus [11]): 19.8 days; MST (Rattus norvegicus [4]): 10.8 days
CCCCCCCCc1ccc(CCC(N)(CO)CCCO)cc1.Cl (stereo unspecified)	0.021 mg/kg	–	–	–	0.085 mg/kg	–
CCCCCCCCc1ccc(CCC(N)(CCO)CCO)cc1	> 10 mg/kg	–	–	–	> 10 mg/kg	–
CCCCCCC/C(=N\O)c1ccc(CCC(N)(CO)CO)cc1	–	1 mg/kg	0.03 mg/kg	–	–	–
CCCCCCCCCCCc1ccc(CCC(N)(CO)CO)cc1.Cl	–	0.1 mg/kg	0.1 mg/kg	39.3 days	–	MST (Rattus norvegicus [6]): 23.3 days; MST (Rattus norvegicus [9]): Toxic
C=CCC(N)(CO)CCc1ccc(OCCCCCCC)cc1 (stereo unspecified)	3.1 mg/kg	–	–	–	1.9 mg/kg	–
CCCCCCCOc1ccc(CC[C@@](N)(CO)CCO)cc1.Cl	0.018 mg/kg	–	–	–	0.017 mg/kg	–
